{"source": "ChEMBL document CHEMBL3856229", "about": "“Hybrid Antibiotic Overcomes Resistance in P. aeruginosa by Enhancing Outer Membrane Penetration and Reducing Efflux” (J Med Chem, 2016)", "key": {"[1]": {"test_system": "Pseudomonas aeruginosa", "assay": "Antimicrobial activity against Pseudomonas aeruginosa PAO200", "format": "functional", "method_in_brief": "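MIC (µg/mL) determined in PAO200, a PAO1-derived MexAB-OprM deletion strain used to assess efflux effects.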"}, "[2]": {"test_system": "Pseudomonas aeruginosa", "assay": "Antibacterial activity against multidrug-resistant/tobramycin-susceptible Pseudomonas aeruginosa isolate 79199", "format": "functional"}, "[3]": {"test_system": "Pseudomonas aeruginosa", "assay": "Antibacterial activity against pandrug-resistant Pseudomonas aeruginosa isolate 101243 in presence of <= 4 ug/ml of ciprofloxacin (reference value: 8 ug/ml)", "format": "functional"}, "[4]": {"test_system": "Staphylococcus aureus", "assay": "Antibacterial activity against methicillin-resistant Staphylococcus aureus ATCC 33592 after 24 hrs by microtitre broth dilution method", "format": "functional", "settings": "ATCC 33592, 24 h"}, "[5]": {"test_system": "Escherichia coli", "assay": "Antibacterial activity against of wild-type Escherichia coli isolate 79768", "format": "functional"}, "[6]": {"test_system": "Pseudomonas aeruginosa", "assay": "Potentiation of ciprofloxacin induced antibacterial activity against multidrug/extremely drug-resistant Pseudomonas aeruginosa isolate PA262-101856 assessed as ciprofloxacin MIC at <= […] ug/ml (reference value: […] to […] ug/ml)", "format": "functional"}, "[7]": {"test_system": "Pseudomonas aeruginosa", "assay": "Antibacterial activity against multidrug-resistant/tobramycin-susceptible Pseudomonas aeruginosa isolate 85322", "format": "functional"}, "[8]": {"test_system": "Pseudomonas aeruginosa", "assay": "Antibacterial activity against Pseudomonas aeruginosa PAO1 assessed as fractional inhibitory concentration index after 18 hrs in presence of moxifloxacin by checkerboard method", "format": "functional", "method_in_brief": "(§1)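 Checkerboard combinations of the hybrid with each partner antibiotic were tested against P. aeruginosa PAO1. Interaction is expressed as the fractional inhibitory concentration (FIC) index: ≤0.5 means synergy, 1–2 no interaction, ≥4 antagonism.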"}, "[9]": {"test_system": "Pseudomonas aeruginosa", "assay": "Induction of cytoplasmic membrane depolarization in Pseudomonas aeruginosa PAO1 by DiSC3(5) dye based fluorescence assay", "format": "functional"}, "[10]": {"test_system": "Pseudomonas aeruginosa", "assay": "Antibacterial activity against multidrug/extremely drug-resistant/colistin-susceptible Pseudomonas aeruginosa isolate 264-104354", "format": "functional"}, "[11]": {"test_system": "Pseudomonas aeruginosa", "assay": "Antibacterial activity against multidrug/extremely drug-resistant/colistin-susceptible Pseudomonas aeruginosa isolate 100036", "format": "functional"}, "[12]": {"test_system": "Enterococcus faecalis", "assay": "Antibacterial activity against Enterococcus faecalis ATCC 29212 after 24 hrs by microtitre broth dilution method", "format": "functional", "settings": "ATCC 29212, 24 h"}, "[13]": {"test_system": "Staphylococcus epidermidis", "assay": "Antibacterial activity against methicillin-susceptible Staphylococcus epidermidis isolate CANWARD-2008 81388 after 24 hrs by microtitre broth dilution method", "format": "functional", "settings": "isolate CANWARD-2008 81388, 24 h"}, "[14]": {"test_system": "Streptococcus pneumoniae", "assay": "Antibacterial activity against Streptococcus pneumoniae ATCC 49619 after 24 hrs by microtitre broth dilution method", "format": "functional", "settings": "ATCC 49619, 24 h"}, "[15]": {"test_system": "Pseudomonas aeruginosa", "assay": "Ratio of MIC for Pseudomonas aeruginosa PAO1 after 25 serial passages to MIC for Pseudomonas aeruginosa PAO1 prior to 25 serial passages", "format": "functional", "method_in_brief": "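P. aeruginosa PAO1 exposed to sub-inhibitory (0.5 x MIC) drug over successive subcultures as a resistance-selection procedure. MIC compared after versus before passaging.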"}, "[16]": {"test_system": "Pseudomonas aeruginosa", "assay": "Potentiation of ciprofloxacin induced antibacterial activity against multidrug/extremely drug-resistant Pseudomonas aeruginosa isolate PA259-96918 assessed as ciprofloxacin MIC at <= […] ug/ml (reference value: […] ug/ml)", "format": "functional"}, "[17]": {"test_system": "Pseudomonas aeruginosa", "assay": "Antibacterial activity against multidrug-resistant/tobramycin-susceptible Pseudomonas aeruginosa isolate 84745", "format": "functional"}, "[18]": {"test_system": "Pseudomonas aeruginosa", "assay": "Antibacterial activity against multidrug/extremely drug-resistant/colistin-susceptible Pseudomonas aeruginosa isolate 259-96918", "format": "functional"}, "[19]": {"test_system": "Staphylococcus epidermidis", "assay": "Antibacterial activity against methicillin-resistant Staphylococcus epidermidis isolate CAN-ICU 61589 after 24 hrs by microtitre broth dilution method", "format": "functional", "settings": "isolate CAN-ICU 61589, 24 h"}, "[20]": {"test_system": "Pseudomonas aeruginosa", "assay": "Antibacterial activity against pandrug-resistant Pseudomonas aeruginosa isolate 101243", "format": "functional"}, "[21]": {"assay": "Selectivity ratio of MIC for Pseudomonas aeruginosa PAO1 to MIC for Pseudomonas aeruginosa PAO750", "format": "functional", "method_in_brief": "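MICs were measured in PAO1 and in PAO750. PAO750 is a PAO1 derivative lacking the MexAB-OprM, MexCD-OprJ, MexEF-OprN, MexJK and MexXY efflux pumps and the outer membrane protein OpmH.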"}, "[22]": {"test_system": "Pseudomonas aeruginosa", "assay": "Potentiation of moxifloxacin induced antibacterial activity against multidrug/extremely drug-resistant Pseudomonas aeruginosa isolate PA260-97103 assessed as moxifloxacin MIC at <= […] ug/ml (reference value: […] to […] ug/ml)", "format": "functional"}, "[23]": {"test_system": "Escherichia coli", "assay": "Antibacterial activity against amikacin-resistant Escherichia coli isolate CAN-ICU 63074 after 24 hrs by microtitre broth dilution method", "format": "functional", "settings": "isolate CAN-ICU 63074, 24 h"}, "[24]": {"assay": "Inhibition of Pseudomonas aeruginosa DNA gyrase A assessed as inhibition of DNA supercoiling using PBR322 DNA as substrate after 30 mins by SYBR Gold staining based agarose gel electrophoresis"}, "[25]": {"test_system": "Pseudomonas aeruginosa", "assay": "Induction of outer membrane permeabilization in Pseudomonas aeruginosa PAO1 assessed as accumulation of propidium iodide at 8 ug/ml after 3 to 4 hrs by fluorescence microscopy", "format": "functional", "method_in_brief": "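PAO1 cells were treated with 8 µg/mL for 3 h at 37 °C, then stained with the membrane-impermeable nucleic-acid dye propidium iodide. Fluorescence microscopy and DIC imaging were compared against untreated cells.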"}, "[26]": {"test_system": "Pseudomonas aeruginosa", "assay": "Antibacterial activity against Pseudomonas aeruginosa ATCC 27853 after 24 hrs by microtitre broth dilution method", "format": "functional", "settings": "ATCC 27853, 24 h"}, "[27]": {"test_system": "Pseudomonas aeruginosa", "assay": "Antibacterial activity against multidrug/extremely drug-resistant Pseudomonas aeruginosa isolate PA264-104354 in presence of <= 4 ug/ml of moxifloxacin (reference value: 4 ug/ml)", "format": "functional"}, "[28]": {"test_system": "Pseudomonas aeruginosa", "assay": "Antimicrobial activity against Pseudomonas aeruginosa PAO1 assessed as cell membrane blebbing at 8 ug/ml after 3 to 4 hrs by uranyl acetate staining based transmission electron microscopy", "format": "functional", "method_in_brief": "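PAO1 in Mueller-Hinton broth was exposed to 8 µg/mL at 37 °C (3 h in the legend, 4 h in the text). Untreated cells were the reference. Morphology was imaged by transmission electron microscopy at 75 kV.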"}, "[29]": {"test_system": "Pseudomonas aeruginosa", "assay": "Antibacterial activity against multidrug-resistant/tobramycin-susceptible Pseudomonas aeruginosa isolate 83182", "format": "functional"}, "[30]": {"test_system": "Pseudomonas aeruginosa", "assay": "Antibacterial activity against gentamicin-resistant Pseudomonas aeruginosa isolate CAN-ICU 62308 after 24 hrs by microtitre broth dilution method", "format": "functional", "settings": "isolate CAN-ICU 62308, 24 h"}, "[31]": {"test_system": "Pseudomonas aeruginosa", "assay": "Antibacterial activity against extremely drug-resistant Pseudomonas aeruginosa isolate 104354 infected in Galleria mellonella assessed as larvae survival at 50 mg/kg administered as single dose measured after 24 hrs (reference value: 27 %)", "format": "functional", "settings": "isolate 104354, 24 h", "method_in_brief": "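Galleria mellonella larvae were infected with 10^6 CFU of XDR P. aeruginosa #104354, resistant to all antipseudomonal classes except colistin. A single injected drug dose was given 2 h post-infection: 50 mg/kg with survival read at 24 h, or 75 mg/kg with survival read at 96 h. Controls were infected untreated larvae and PBS-injected larvae. Two independent experiments of 15 larvae each (n = 30).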"}, "[32]": {"test_system": "Pseudomonas aeruginosa", "assay": "Potentiation of moxifloxacin induced antibacterial activity against multidrug/extremely drug-resistant Pseudomonas aeruginosa isolate PA262-101856 assessed as moxifloxacin MIC at <= […] ug/ml (reference value: […] to […] ug/ml)", "format": "functional"}, "[33]": {"test_system": "Pseudomonas aeruginosa", "assay": "Antibacterial activity against Pseudomonas aeruginosa PAO1 assessed as fractional inhibitory concentration index after 18 hrs in presence of rifampicin by checkerboard method", "format": "functional", "method_in_brief": "as §1"}}, "note": "Activity calls are given as the source filed them. The calls are words filed in the database; no cut-off is given here.", "data": [{"compound": "COc1c(N2C[C@@H]3CCCN(CCCCCCCCCCCCO[C@@H]4[C@@H](O[C@H]5O[C@H](CO)[C@@H](O)[C@H](N)[C@H]5O)[C@H](N)C[C@H](N)[C@H]4O[C@H]4O[C@H](CN)[C@@H](O)C[C@H]4N)[C@@H]3C2)c(F)cc2c(=O)c(C(=O)O)cn(C3CC3)c12.Cl.Cl.Cl.Cl.Cl", "values": [{"measurement": "MIC", "setting": "[1]", "result": 4, "unit": "µg/mL"}, {"measurement": "MIC", "setting": "[2]", "result": 8, "unit": "µg/mL"}, {"measurement": "MIC", "setting": "[3]", "result": "< 1", "unit": "µg/mL"}, {"measurement": "MIC", "setting": "[4]", "result": 1, "unit": "µg/mL"}, {"measurement": "MIC", "setting": "[5]", "result": "≤ 2", "unit": "µg/mL"}, {"measurement": "MIC", "setting": "[6]", "result": 1, "unit": "µg/mL"}, {"measurement": "MIC", "setting": "[7]", "result": 8, "unit": "µg/mL"}, {"measurement": "fractional inhibitory concentration index (FICI)", "setting": "[8]", "result": 0.18}, {"measurement": "Activity", "setting": "[9]", "result": "Dose-dependent effect"}, {"measurement": "MIC", "setting": "[10]", "result": 4, "unit": "µg/mL"}, {"measurement": "MIC", "setting": "[11]", "result": 8, "unit": "µg/mL"}, {"measurement": "MIC", "setting": "[12]", "result": 4, "unit": "µg/mL"}, {"measurement": "MIC", "setting": "[13]", "result": 2, "unit": "µg/mL"}, {"measurement": "MIC", "setting": "[14]", "result": 1, "unit": "µg/mL"}, {"measurement": "Ratio", "setting": "[15]", "result": 2}, {"measurement": "MIC", "setting": "[16]", "result": "< 1", "unit": "µg/mL"}, {"measurement": "MIC", "setting": "[17]", "result": 8, "unit": "µg/mL"}, {"measurement": "MIC", "setting": "[18]", "result": 2, "unit": "µg/mL"}, {"measurement": "MIC", "setting": "[19]", "result": 16, "unit": "µg/mL"}, {"measurement": "MIC", "setting": "[20]", "result": 8, "unit": "µg/mL"}, {"measurement": "Selectivity ratio", "setting": "[21]", "result": 8}, {"measurement": "MIC", "setting": "[22]", "result": 1, "unit": "µg/mL"}, {"measurement": "MIC", "setting": "[23]", "result": 4, "unit": "µg/mL"}, {"measurement": "IC50", "setting": "[24]", "result": 54.7, "unit": "µM"}, {"measurement": "Activity", "setting": "[25]", "result": "Active"}, {"measurement": "MIC", "setting": "[26]", "result": 4, "unit": "µg/mL"}, {"measurement": "MIC", "setting": "[27]", "result": "< 1", "unit": "µg/mL"}, {"measurement": "Activity", "setting": "[28]", "result": "Active"}, {"measurement": "MIC", "setting": "[29]", "result": 8, "unit": "µg/mL"}, {"measurement": "MIC", "setting": "[30]", "result": 8, "unit": "µg/mL"}, {"measurement": "survival at 50 mg/kg", "setting": "[31]", "result": 100, "unit": "%"}, {"measurement": "MIC", "setting": "[32]", "result": 2, "unit": "µg/mL"}, {"measurement": "fractional inhibitory concentration index (FICI)", "setting": "[33]", "result": 0.15}]}]}
